# A selection: hits, their analogues and other compounds. The true share with any hit is near 2.1%.
# CDK5 inh: blocks human CDK5/p35 kinase activity; actives 0.01% (n = 330,000); inhibition, % at 10 µM; Q00535+Q15078; AID 488839; Recombinant CDK5/p35, ADP-Glo luminescence, 60 min;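 active = highest replicate inhibition of at least 50% and at least 75% of replicates reaching 50%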
# SR-BI DiI-HDL act: activators of SR-BI mediated HDL lipid uptake; CHO ldlA[mSR-BI] cells, DiI-HDL uptake fluorescence, 3 h; 100 = double the neutral-control signal; activation, % at 12.5 µM; actives 0.096% (n = 320,000);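 active = mean replicate activation of at least 60% and every replicate at or above 60%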
#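 Test system: SR-BI-overexpressing, LDLR-lacking CHO cells; Medium: Ham's F12 with 0.5% BSA, HEPES 25 mM, pH 7.4; Schedule: 3 h, 37 °C; Technique: bottom-read fluorescence, 550/595 nm.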
# dFosB act-1: mouse delta FosB homodimer activation; activation, % at 25 µM; P13346; actives 0.99% (n = 340,000); purified delta FosB, TAMRA-CDK5 oligo fluorescence polarization; percent of positive-control signal above neutral wells;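 active = mean activation above about 17%, with every replicate also reaching it, limit read from the data, passing the limit was not always enough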
# SR-BI DiI inh: mouse SR-BI HDL lipid transfer inhibition. ldlA[mSR-BI] CHO cells, DiI-HDL uptake fluorescence, 3 h. Q61009. actives 0.96% (n = 320,000). inhibition, % at 12.5 µM;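 active = mean replicate inhibition of at least 70% and a set share of replicates each scoring 70 or more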
# PKA-R2B act: activates the human PKA-R2B holoenzyme complex | PKA-R2B holoenzyme dissociation, Cy5-IP20 fluorescence polarization; R2B truncated from residue 108, S112A mutant; 0% DMSO only, 100% 113 µM cGMP | activation, % at 11.4 µM | actives 0.079% (n = 340,000);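 active = activation above a cutoff set at the mean over all compounds plus 3 SD, cut at about 18% in these data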;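 note: higher means more holoenzyme dissociation and a rise in polarization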
# Target sequence (P31323 whole entry, looked up, other chains not shown, the tested form may be a part): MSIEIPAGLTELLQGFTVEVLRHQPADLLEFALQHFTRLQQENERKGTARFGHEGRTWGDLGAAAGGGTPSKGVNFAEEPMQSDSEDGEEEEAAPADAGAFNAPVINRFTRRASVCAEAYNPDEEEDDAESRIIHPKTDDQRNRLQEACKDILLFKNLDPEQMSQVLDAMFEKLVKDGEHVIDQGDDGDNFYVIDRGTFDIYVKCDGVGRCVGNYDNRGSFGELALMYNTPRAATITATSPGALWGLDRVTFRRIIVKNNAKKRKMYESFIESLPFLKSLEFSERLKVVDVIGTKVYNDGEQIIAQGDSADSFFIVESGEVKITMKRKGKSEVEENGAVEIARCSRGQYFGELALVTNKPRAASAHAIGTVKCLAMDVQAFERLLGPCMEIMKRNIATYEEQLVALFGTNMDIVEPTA
# PKA-R1A act: activates the PKA-R1A holoenzyme complex. P00514+P68181. PKA-R1A dissociation, Cy5-IP20 fluorescence polarization; scaled: DMSO 0%, 113 µM cGMP 100%. activation, % at 11.4 µM. actives 0.083% (n = 340,000). AID 504707;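 active = percent activation above the mean of all tested compounds plus 3 SD, cut at about 19% in these data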;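 note: higher means more PKAc released from R1A so a rise in polarization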
# dFosB act-2: enhances mouse delta FosB homodimer binding to DNA; activation, % at 24.9 µM; shares compounds with dFosB act-1; purified delta FosB, TAMRA-CDK5 oligo fluorescence polarization; normalised: neutral wells 0, positive control 100; 2,400 tested, under 10 active;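 active = highest replicate activation at or above 34% and every replicate reaching that threshold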;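 note: higher polarization means more probe DNA bound by delta FosB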
# Hits are given with their value; – = inactive; ? = inconclusive; · = not tested or not shown.
SMILES,CDK5 inh,SR-BI DiI-HDL act,dFosB act-1,SR-BI DiI inh,PKA-R2B act,PKA-R1A act,dFosB act-2
Cc1ccc(O)c(C(=O)c2cnn(C(=O)c3cccc(S(=O)(=O)N(C)C)c3)c2)c1,–,–,–,–,–,–,·
Cc1ccc(C(=O)N/N=C/c2ccc(-c3ccccc3[N+](=O)[O-])o2)cn1,–,–,–,–,–,–,·
O=C(Nc1cc([N+](=O)[O-])ccc1N1CCOCC1)c1ccco1,–,–,–,–,–,–,·
COc1ccc(-c2[nH]c(-c3ccccc3)nc2SCC(=O)NC2CCCC2)cc1,–,–,–,–,–,–,·
O=C(NCc1nnnn1-c1ccc(F)cc1)c1ccc(S(=O)(=O)N2CCOCC2)cc1,·,·,·,·,–,–,·
CCCCOc1ccc(CC2CCC(=O)NC2=O)cc1 (configuration not stated),–,–,–,–,–,–,·
O=C(C1CCN(S(=O)(=O)c2ccccc2)CC1)N1CCC1,–,–,–,–,–,–,·
O=C(COc1ccc(/C=N/NC(=O)c2cc3ccccc3o2)cc1Br)Nc1ccccc1,–,–,65.8,–,–,–,–
CC(C)c1ncc(CO)n1Cc1c(Cl)cccc1Cl,·,·,·,·,–,–,·
Cc1ccc(NC(=O)C=NOCC(=O)Nc2cc(C)cc(C)c2)cc1,–,–,25.2,–,–,–,–
COc1cc(/C=N/NC(=S)NC(C)C)ccc1OCC(=O)Nc1c(C)cc(C)cc1C,–,–,29.1,–,–,–,–
Cc1cccc(NC(=O)CCc2nc3sc4c(c3c(=O)[nH]2)CCCC4)c1,–,–,20,–,–,–,–
CCC1(c2ccccc2)NC(=O)N(CC(=O)NNC(=O)COc2ccc(Cl)cc2C)C1=O (configuration not stated),–,–,–,–,–,–,·
COc1ccc(NS(=O)(=O)c2cccc(NC(=O)COc3ccccc3[N+](=O)[O-])c2)cc1,–,–,25.0,–,–,–,–
Cc1cc(C)c2nc(-c3ccccn3)cc(C(=O)NCc3ccc(S(N)(=O)=O)cc3)c2c1,–,–,65,–,·,·,–
COc1ccccc1NC(=O)c1oc2ccccc2c1NC(=O)C1CC1,–,–,23.7,–,–,–,–
CCCCn1c(N)c(N(CC(C)C)C(=O)C2CCN(S(=O)(=O)c3ccc(OCC)cc3)CC2)c(=O)[nH]c1=O,–,–,19,–,–,–,–
C[C@@H]1CN([C@@H](C)CO)C(=O)CCCn2nncc2CO[C@H]1CN(C)C(=O)OCc1ccccc1,·,·,·,·,–,–,·
Fc1ccc(Nc2nc(-c3ccncc3)nc3ccccc23)cc1F,–,–,88.6,–,–,–,–
CC(=O)c1ccc(NC(=O)CSc2nnc(NC(=O)c3ccco3)s2)cc1,–,–,28,–,–,–,–
CCOc1ccc(CCNC(=O)c2nnn(CC(=O)Nc3c(C)cc(C)cc3C)c2N)cc1OCC,–,–,29,–,–,–,–
Cc1ccccc1C(=O)Nc1nnc(CC(=O)N/N=C/c2cn(Cc3ccccc3)c3ccccc23)s1,–,·,–,·,–,–,·
Cc1cc(C)c(OCC(=O)Nc2ccc(NC(=O)c3ccco3)cc2)c([N+](=O)[O-])c1,–,–,17.6,–,–,–,–
O=C(Nc1ccc(-c2nc3cccnc3s2)cc1)c1ccc(Br)o1,–,–,35.2,–,–,–,–
CSc1ccc(S(=O)(=O)N2CCC(C(=O)N3CCc4ccccc4C3)CC2)cc1,–,–,–,–,–,–,·
SMILES,CDK5 inh,SR-BI DiI-HDL act,dFosB act-1,SR-BI DiI inh,PKA-R2B act,PKA-R1A act,dFosB act-2
N#C/C(=C(/O)COC(=O)c1ccc2c(c1)OCCO2)c1nc2ccccc2[nH]1,–,–,39,–,–,–,–
ClCCn1c(CCl)nc2ccc(Cl)cc21,·,·,·,·,–,–,·
Cc1cc(NC(=O)c2ccccc2)no1,–,–,–,–,–,–,·
COc1ccc(CCNC(=O)c2nnn(CC(=O)Nc3c(C)cc(C)cc3C)c2N)cc1OC,–,–,80,–,–,–,–
COC(=O)c1cccc(N/C=C(\[N+](=O)[O-])S(=O)(=O)c2ccccc2)c1,–,–,–,–,–,–,·
COc1ccc(NC(=O)COC(=O)c2c(NC(C)=O)sc(C)c2C)cc1,·,·,·,·,–,–,·
COc1cc(NC(=O)c2cc(S(=O)(=O)N3CCCCC3)c[nH]2)cc(OC)c1,–,–,100,–,–,–,–
CN(c1ccccc1)S(=O)(=O)c1nnc(NC(=O)COc2ccccc2F)s1,–,–,33,–,–,–,–
O=C(c1cc(C(=O)N2CCCC2)cc([N+](=O)[O-])c1)N1CCCC1,–,–,–,–,–,–,·
CCOc1ccc2c(C)nc(NC3=NC(C)(C)C=C(C)N3)nc2c1,–,–,25.6,–,–,–,?
O=C1NC(=O)/C(=C\c2ccc(OCc3cccc([N+](=O)[O-])c3)cc2)N1,–,–,31,–,–,–,–
Cn1nc(C(=O)Nc2cccc(Cl)c2)cc1C(=O)Nc1cccc(Cl)c1,–,–,33.2,–,–,–,–
NC(=O)NC(=O)COC(=O)c1sc2ccccc2c1Cl,–,–,43,–,–,–,–
O=C(/C=C/c1cccc(Cl)c1)OCC(=O)c1ccc[nH]1,·,·,·,·,–,–,·
CCC(C)n1ncn(-c2ccc(N3CCN(c4ccc(O)cc4)CC3)cc2)c1=O (configuration not stated),–,–,–,–,–,–,·
N#CCC(=O)N/N=C/c1cn(Cc2ccc(Cl)c(Cl)c2)c2ccccc12,–,–,51,–,–,–,–

# Assay outcomes deposited in PubChem by several laboratories.
